Assay results from ChEMBL document CHEMBL1157816, “Action of a pentacyclic triterpenoid, maslinic acid, against Toxoplasma gondii” (J Nat Prod, 2010).
The source made the active and inactive calls. No cut-off for these calls is given here.

Assays:
Vero [1] = test: Inhibition of serine protease in excreted-secreted products fraction of Toxoplasma gondii RH tachyzoites infected in african green monkey Vero cells by SDS-PAGE and zymography; format: cell-based
Summary of the method: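 Purified tachyzoites (6 × 10^7/100 µL DMEM without serum) pretreated 15 min at room temperature with compound at various concentrations. Micronemal secretion is induced at 37 °C with 200 mM ethanol, then the parasites are pelleted and secretion stopped on ice. The ESP fraction goes in nonreducing sample buffer onto 12% SDS-PAGE with 0.1% gelatin, run at 90 V, 4 °C. The gel gets 2.5% Triton X-100 for 60 min, then develops overnight at 37 °C (50 mM Tris-HCl, 10 mM CaCl2, pH 6.8). Coomassie stain.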

[2] = Toxicity in african green monkey Vero cells by alamar blue assay; format: cell-based; conditions: chlorocebus sabaeus, read-out: LD50 (the source's name)
Summary of the method: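 Semiconfluent Vero cells (1 × 10^4/well; DMEM, 10% heat-inactivated FCS, 2 mM glutamine, penicillin/streptomycin) exposed to compound dilutions (3.9-500 µM series) with Alamar Blue for 24 h, 37 °C, 5% CO2. Controls are medium, AB and drug blanks, plus cells with DMSO. Percent AB reduction is read from absorbance at 570/600 nm against the DMSO control by the manufacturer's formula. LD50 reported as mean ± SEM.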

Toxoplasma gondii [3] = test: Antimicrobial activity against Toxoplasma gondii RH tachyzoites assessed as inhibition of parasite invasion of african green monkey Vero cells pretreated for 1 hr before cell infection measured 24 to 48 hrs post infection; format: functional
Summary of the method: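 RH tachyzoites (mouse ascites, passaged in Vero cells, needle- and 5 µm filter-purified), 2.5 × 10^5 pretreated 1 h at 37 °C in medium with compound (250-15.6 µM) or DMSO control. They then infect semiconfluent Vero cells at 10 parasites/cell, 37 °C, 5% CO2. Medium is replaced. Slides are methanol-fixed and Diff-Quick stained at 24 and 48 h. Percent parasitised is scored by light microscopy in 500 cells/slide, three repeats, mean ± SEM, giving ID50.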

Toxoplasma gondii [4] = test: Antimicrobial activity against Toxoplasma gondii RH tachyzoites assessed as inhibition of parasite invasion of african green monkey Vero cells pretreated for 1 hr before cell infection measured 24 hrs post infection; format: functional; conditions: read-out: ID50 (the source's name)
Summary of the method: (§1)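 Purified RH tachyzoites (2.5 × 10^5) pretreated 1 h at 37 °C in medium with compound (250-15.6 µM) or DMSO control. They then infected semiconfluent Vero cells at 10 parasites/cell (37 °C, 5% CO2), after which medium was replaced. Slides fixed in methanol at 24 or 48 h and stained with Diff-Quick. Percentage parasitism from 500 cells per slide by light microscopy; three repeats; mean ± SEM; ID50 reported.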

Toxoplasma gondii [5] = test: Antimicrobial activity against Toxoplasma gondii RH tachyzoites assessed as inhibition of parasite gliding motility at 25 uM pretreated for 15 mins; format: functional
Summary of the method: (§2)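 RH-strain tachyzoites (passaged in Balb/c mice and Vero cells, filter-purified) pretreated 15 min at 37 °C with compound at 50, 25 or 10 µM; DMSO at maximum solvent level as control. Slides coated with 0.1% poly-L-lysine in PBS pH 7.2. Fixed in 4% formaldehyde/0.02% glutaraldehyde, stained with anti-SAG-1 (P30) mAb 1/50 plus FITC anti-IgG 1/100; trail number and length scored by confocal microscopy.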

Toxoplasma gondii [6] = test: Cytopathic effect against Toxoplasma gondii RH intracellular tachyzoites infected in african green monkey Vero cells assessed as induction of morphological changes at 25 uM by electron microscopy; format: functional, organism-based
Summary of the method: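 Vero cultures infected 24 h, then treated with 25 µM compound for 8 h. Fixed in 2.5% glutaraldehyde in cacodylate buffer, scraped, postfixed 30 min in 1% OsO4 and embedded in Spurr resin. Sections stained with uranyl acetate and lead citrate and viewed by TEM.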

Toxoplasma gondii [7] = test: Cytopathic effect against Toxoplasma gondii RH extracellular tachyzoites infected in african green monkey Vero cells assessed as induction of morphological changes at 25 uM after 4 hrs by electron microscopy; format: functional, organism-based
Summary of the method: (§3)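 Purified extracellular tachyzoites exposed to 25 µM compound for 4 or 8 h. Fixed in 2.5% glutaraldehyde in cacodylate buffer, postfixed 30 min in 1% buffered OsO4, dehydrated and embedded in Spurr resin. Ultrathin sections stained with 8% uranyl acetate then 0.2% lead citrate and examined by transmission electron microscopy.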

Vero [8] = test: Inhibition of serine protease in excreted-secreted products fraction of […] secretion proteins of Toxoplasma gondii RH tachyzoites infected in african green monkey Vero cells by SDS-PAGE and zymography; format: cell-based
Summary of the method: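 Tachyzoites (6 × 10^7 in 100 µL serum-free DMEM) pretreated 15 min at room temperature with compound at various concentrations. Micronemal secretion induced at 37 °C with 200 mM ethanol and stopped on ice after centrifugation. The ESP fraction was run in nonreducing 12% SDS-PAGE containing 0.1% gelatin at 90 V, 4 °C. Gel washed in 2.5% Triton X-100, developed overnight at 37 °C in Tris/CaCl2 pH 6.8 and Coomassie-stained; cleared bands read as activity.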

Toxoplasma gondii [9] = test: Antimicrobial activity against Toxoplasma gondii RH tachyzoites assessed as inhibition of parasite invasion of african green monkey Vero cells pretreated for 1 hr before cell infection measured 48 hrs post infection; format: functional; conditions: read-out: ID50 (the source's name); summary of the method: as §1
Toxoplasma gondii [10] = test: Antimicrobial activity against Toxoplasma gondii RH tachyzoites assessed as inhibition of parasite gliding motility pretreated for 15 mins; format: functional; summary of the method: as §2
Toxoplasma gondii [11] = test: Antimicrobial activity against Toxoplasma gondii RH tachyzoites assessed as inhibition of parasite gliding motility at 50 uM pretreated for 15 mins; format: functional; summary of the method: as §2
Toxoplasma gondii [12] = test: Cytopathic effect against Toxoplasma gondii RH extracellular tachyzoites infected in african green monkey Vero cells assessed as induction of morphological changes at 25 uM after 8 hrs by electron microscopy; format: functional, organism-based; summary of the method: as §3
Toxoplasma gondii [13] = test: Antimicrobial activity against Toxoplasma gondii RH tachyzoites assessed as inhibition of parasite gliding motility at 10 uM pretreated for 15 mins; format: functional; summary of the method: as §2

SMILES	inhibition (Vero [1])	CC50 [2] [µM]	inhibition (Toxoplasma gondii [3])	IC50 (Toxoplasma gondii [4]) [µM]	inhibition at 25 µM (Toxoplasma gondii [5]) [%]	inhibition (Toxoplasma gondii [6])	inhibition (Toxoplasma gondii [7])	inhibition (Vero [8])	IC50 (Toxoplasma gondii [9]) [µM]	inhibition (Toxoplasma gondii [10])	inhibition (INH) (Toxoplasma gondii [10]) [%]	inhibition at 50 µM (Toxoplasma gondii [11]) [%]	inhibition (Toxoplasma gondii [12])	inhibition at 10 µM (Toxoplasma gondii [13]) [%]
O=S(=O)(F)Cc1ccccc1 [PHENYLMETHYLSULFONYLFLUORIDE]	Dose-dependent effect	133												
CC1(C)CC[C@]2(C(=O)O)CC[C@]3(C)C(=CC[C@@H]4[C@@]5(C)C[C@@H](O)[C@H](O)C(C)(C)[C@@H]5CC[C@]43C)[C@@H]2C1 [MASLINIC ACID]	Dose-dependent effect	237	Dose-dependent effect	46	59.7	Active	Active	Active	8	Dose-dependent effect	100	≥ 100	Active	58.8
NCCc1ccc(S(=O)(=O)F)cc1		36.9												
